Test results taken from ChEMBL document CHEMBL4385642, “Optimization and biological evaluation of nicotinamide derivatives as Aurora kinase inhibitors” (Bioorg Med Chem, 2019).
The source made the active and inactive calls. No cut-off for these calls is given here.

What was measured:
SW-620 [1] = test: Cytotoxicity in human SW620 cells assessed as reduction in cell viability incubated for 72 hrs by MTT assay; format: functional, cell-based; conditions: SW-620, 72 h
Procedure, shortened: (§1)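 Cells in DMEM or RPMI 1640 with 10% FBS and 1% penicillin/streptomycin were seeded at 6 × 10^3/well and grown 24 h at 37 °C, 5% CO2. They were exposed 72 h to graded compound concentrations (DMSO under 0.1%). MTT (5 mg/mL, 10 µL) was added for 4 h at 37 °C and formazan dissolved in DMSO. A492 was read against a 630 nm reference, and IC50 came from concentration–response curves.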

[2] = biological target: T1, Aurora kinase A (Homo sapiens) (UniProt O14965); test: Inhibition of Aurora A (unknown origin) at 0.2 uM pre-incubated for 10 mins before FAM-labeled peptide substrate addition by mobility shift assay relative to control
T1 sequence (whole entry): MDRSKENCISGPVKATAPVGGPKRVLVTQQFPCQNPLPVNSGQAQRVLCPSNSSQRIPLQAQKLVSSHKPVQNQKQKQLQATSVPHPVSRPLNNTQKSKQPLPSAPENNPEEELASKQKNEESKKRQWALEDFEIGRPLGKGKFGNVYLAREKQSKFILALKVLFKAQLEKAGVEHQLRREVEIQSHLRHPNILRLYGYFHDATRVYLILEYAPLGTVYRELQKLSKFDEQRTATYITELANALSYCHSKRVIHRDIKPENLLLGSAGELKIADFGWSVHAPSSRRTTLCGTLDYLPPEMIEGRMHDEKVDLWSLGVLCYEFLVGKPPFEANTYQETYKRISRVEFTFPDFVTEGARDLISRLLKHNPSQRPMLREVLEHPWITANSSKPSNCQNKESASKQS

[3] = biological target: Aurora kinase B (Homo sapiens) (UniProt Q96GD4); test: Inhibition of Aurora B (unknown origin) at 0.2 uM pre-incubated for 10 mins before FAM-labeled peptide substrate addition by mobility shift assay relative to control
Chain of Aurora kinase B (Homo sapiens) (Q96GD4 whole entry): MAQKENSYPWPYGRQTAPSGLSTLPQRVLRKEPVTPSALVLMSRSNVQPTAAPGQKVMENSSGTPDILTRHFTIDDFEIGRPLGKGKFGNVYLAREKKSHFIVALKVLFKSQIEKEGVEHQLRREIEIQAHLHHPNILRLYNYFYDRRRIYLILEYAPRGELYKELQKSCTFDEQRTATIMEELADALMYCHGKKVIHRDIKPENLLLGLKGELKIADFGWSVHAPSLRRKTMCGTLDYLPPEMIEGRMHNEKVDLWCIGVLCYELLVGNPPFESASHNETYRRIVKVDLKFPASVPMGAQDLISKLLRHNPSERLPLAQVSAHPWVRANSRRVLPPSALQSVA

HT-29 = test: Cytotoxicity in human HT-29 cells assessed as reduction in cell viability incubated for 72 hrs by MTT assay; format: functional, cell-based; conditions: HT-29, 72 h; procedure, shortened: as §1
NCI-H1975 = test: Cytotoxicity in human NCI-H1975 cells assessed as reduction in cell viability incubated for 72 hrs by MTT assay; format: functional, cell-based; conditions: NCI-H1975, 72 h; procedure, shortened: as §1
HeLa = test: Cytotoxicity in human HeLa cells assessed as reduction in cell viability incubated for 72 hrs by MTT assay; format: functional, cell-based; procedure, shortened: as §1
SW-620 [4] = test: Antiproliferative activity against human SW620 cells assessed as cell confluence level at 10 ug/ml incubated up to 84 hrs and measured every 1 hr by IncuCyte live-cell imaging assay (reference value: 86.5%); format: functional
Procedure, shortened: (§2)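 SW620 cells seeded at 5 × 10^3/well and grown 24 h at 37 °C, 5% CO2 inside the IncuCyte. Compounds were then added at 0.12–10.0 µg/mL, with 0.1% DMSO as vehicle control. Phase-contrast images were taken with a 10× objective every 1 h for 84 h. Confluence was scored from the images, in triplicate.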

SW-620 [5] = test: Antiproliferative activity against human SW620 cells assessed as effect on cell confluence level at 0.12 to 3.33 ug/ml incubated up to 84 hrs and measured every 1 hr by IncuCyte live-cell imaging assay; format: functional, cell-based; procedure, shortened: as §2
SW-620 [6] = test: Antiproliferative activity against human SW620 cells assessed as cell confluence level at 10 ug/ml incubated up to 84 hrs and measured every 1 hr by phase contrast microscopy (reference value: 86.5%); format: functional; procedure, shortened: as §2
SW-620 [7] = test: Antiproliferative activity against human SW620 cells assessed as effect on cell confluence level at 0.12 to 3.33 ug/ml incubated up to 84 hrs and measured every 1 hr by phase contrast microscopy; format: functional, cell-based; procedure, shortened: as §2
SW-620 [8] = test: Induction of apoptosis in human SW620 cells at 3.33 ug/ml incubated for 36 hrs by IncuCyte live-cell imaging assay; format: functional, cell-based
Procedure, shortened: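 Apoptosis kinetics by IncuCyte imaging: SW620 cells at 5 × 10^3/well were pre-grown 24 h at 37 °C, 5% CO2, then given compound (0.12–10.0 µg/mL) or 0.1% DMSO. Green-fluorescent apoptotic cells were counted on images taken with a 10× objective every 1 h over 48 h, in triplicate.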

SW-620 [9] = test: Cytotoxicity against human SW620 cells assessed as increase in dead cell number at 10 ug/ml incubated for 5 hrs by IncuCyte live-cell imaging assay; format: functional, cell-based
Procedure, shortened: (§3)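 Live-cell kinetic imaging of SW620 cells (5 × 10^3/well, 24 h pre-culture at 37 °C, 5% CO2) exposed to 0.12–10.0 µg/mL compound or 0.1% DMSO. Red-fluorescent cells were counted as dead cells, imaged with a 10× objective hourly for 84 h, in triplicate.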

SW-620 [10] = test: Cytotoxicity against human SW620 cells assessed as increase in dead cell number at 10 ug/ml incubated for 36 hrs by IncuCyte live-cell imaging assay; format: functional, cell-based; procedure, shortened: as §3

| SMILES | inhibition [2] [%] | inhibition [3] [%] | IC50 (SW-620 [1]) [µM] | other results |
| --- | --- | --- | --- | --- |
| COc1cc2nccc(Oc3ccc(NC(=O)c4c[nH]c(=O)cc4Nc4ccccc4)cc3)c2cc1OC | 29.9 | 38.7 | 18.9 | – |
| COc1cc2nccc(Oc3ccc(NC(=O)c4cnc(Cl)cc4Nc4ccccc4Br)cc3)c2cc1OC | 78.2 | 56.1 | 6.9 | IC50 (HT-29): > 20 µM; IC50 (NCI-H1975): 8 µM; IC50 (HeLa): > 20 µM |
| COc1cc2nccc(Oc3ccc(NC(=O)c4cn(C)c(=O)cc4Nc4ccccc4)cc3)c2cc1OC | 40.9 | 31.1 | 4.43 | – |
| COc1cc2nccc(Oc3ccc(NC(=O)c4cnc(Cl)cc4Nc4ccccc4)cc3)c2cc1OC | 48.2 | 52.1 | 1.92 | – |
| COc1cc2nccc(Oc3ccc(NC(=O)c4cnc(Cl)cc4Nc4ccccc4F)cc3)c2cc1OC | 51.5 | 50.1 | 8.1 | – |
| COc1cc2nccc(Oc3ccc(NC(=O)C4(C(=O)Nc5ccc(F)cc5)CC4)cc3)c2cc1OC [CABOZANTINIB] | – | 38.3 | 3.37 | Activity (SW-620 [4]): 40.9%; Activity (SW-620 [5]): inactive; Activity (SW-620 [6]): 40.9%; Activity (SW-620 [7]): inactive; IC50 (HT-29): 9.6 µM; IC50 (NCI-H1975): 6.67 µM; IC50 (HeLa): > 20 µM |
| COc1cc2nccc(Oc3ccc(NC(=O)c4cnc(Cl)cc4Nc4cccc5ccccc45)cc3)c2cc1OC | 59.9 | 46.3 | – | – |
| COc1cc2nccc(Oc3ccc(NC(=O)c4cnc(Cl)cc4Nc4ccccc4Cl)cc3)c2cc1OC | 68.3 | 57.1 | 3.6 | – |

More lines, main results first:

| inhibition [2] [%] | inhibition [3] [%] | SMILES | IC50 (SW-620 [1]) [µM] | other results |
| --- | --- | --- | --- | --- |
| 0.6 | 17.7 | COc1cc2nccc(Oc3ccc(NC(=O)c4c(Nc5ccc(F)c(Br)c5)cc(C)nc4Cl)cc3F)c2cc1OC | – | – |
| 70 | 31.6 | COc1cc2nccc(Oc3ccc(NC(=O)c4cnc(Cl)cc4Nc4ccc(Br)cc4F)cc3)c2cc1OC | 2.45 | IC50 (HT-29): > 20 µM; IC50 (HeLa): > 20 µM |
| 81.3 | 30.1 | COc1cc2nccc(Oc3ccc(NC(=O)c4cnc(Cl)cc4Nc4ccc(F)c(Br)c4)cc3)c2cc1OC | 1.33 | Activity (SW-620 [4]): 42.6%; Activity (SW-620 [5]): inactive; Activity (SW-620 [6]): 42.6%; Activity (SW-620 [7]): inactive; Activity (SW-620 [8]): inactive; IC50 (HT-29): > 20 µM; IC50 (NCI-H1975): 3.54 µM; IC50 (HeLa): > 20 µM |
| 48.4 | 40.7 | COc1cc2nccc(Oc3ccc(NC(=O)c4cccnc4Nc4ccc(F)c(Br)c4)cc3F)c2cc1OC | 1.86 | – |
| 51.9 | 38.5 | COc1cc2nccc(Oc3ccc(NC(=O)c4cnc(Cl)cc4Nc4ccc(Cl)cc4)cc3)c2cc1OC | 2.38 | – |
| 48.6 | 49.6 | COc1cc2nccc(Oc3ccc(NC(=O)c4cnc(Cl)cc4Nc4cccc(F)c4)cc3)c2cc1OC | 5.1 | – |
| 82.9 | 30.5 | COc1cc2nccc(Oc3ccc(NC(=O)c4cnc(Cl)cc4Nc4ccc(F)c(Br)c4)cc3F)c2cc1OC | 0.61 | Activity (SW-620 [4]): inactive; Activity (SW-620 [5]): inactive; Activity (SW-620 [6]): inactive; Activity (SW-620 [7]): inactive; Activity (SW-620 [9]): Active; Activity (SW-620 [10]): Active; Activity (SW-620 [8]): inactive; IC50 (HT-29): > 20 µM; IC50 (NCI-H1975): 1.06 µM; IC50 (HeLa): > 20 µM |
| 47.1 | 51.6 | COc1cc2nccc(Oc3ccc(NC(=O)c4cnc(Cl)cc4Nc4ccc(F)cc4)cc3)c2cc1OC | 6.82 | – |
| 6.6 | 13.7 | COc1cc2nccc(Oc3ccc(NC(=O)c4cnc5ccc(Br)cc5c4Nc4ccc(F)c(Br)c4)cc3F)c2cc1OC | – | – |
| 55.1 | 31.9 | COc1cc2nccc(Oc3ccc(NC(=O)c4cnc(Cl)cc4Nc4cccc(Cl)c4)cc3)c2cc1OC | 4.33 | – |
